Measurements reported in ChEMBL document CHEMBL4619802, “Discovery and Characterization of Pure RhlR Antagonists against Pseudomonas aeruginosa Infections” (J Med Chem, 2020).
The source made the active and inactive calls. The calls are words filed in the database; no cut-off is given here.

Tests used:
[1] = target: T1, HTH-type quorum-sensing regulator RhlR (Pseudomonas aeruginosa (strain ATCC 15692 / PAO1 / 1C / PRS 101 / LMG12228)) (UniProt P54292); assay: Modulation of RhlR in Pseudomonas aeruginosa assessed as biofilm formation at 100 uM incubated for 24 hrs under static condition by crystal violet staining based assay relative to control
T1 sequence (whole entry): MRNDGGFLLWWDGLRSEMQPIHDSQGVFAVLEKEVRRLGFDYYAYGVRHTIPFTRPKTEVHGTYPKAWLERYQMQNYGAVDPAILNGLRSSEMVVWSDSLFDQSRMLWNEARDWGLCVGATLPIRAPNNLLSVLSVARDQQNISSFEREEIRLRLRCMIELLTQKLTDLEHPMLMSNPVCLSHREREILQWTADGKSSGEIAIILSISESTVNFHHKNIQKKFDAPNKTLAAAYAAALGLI

[2] = target: T1, HTH-type quorum-sensing regulator RhlR (Pseudomonas aeruginosa (strain ATCC 15692 / PAO1 / 1C / PRS 101 / LMG12228)); assay: Antagonist activity at RhlR in Pseudomonas aeruginosa assessed as rhamnolipid production at 100 uM incubated for 24 hrs by Orcinol staining based assay relative to control; parameters: scale not given: the % may be the effect or the level left
[3] = target: T1, HTH-type quorum-sensing regulator RhlR (Pseudomonas aeruginosa (strain ATCC 15692 / PAO1 / 1C / PRS 101 / LMG12228)); assay: Antagonist activity at RhlR in Pseudomonas aeruginosa assessed as rhamnolipid production at 10 uM incubated for 24 hrs by Orcinol staining based assay relative to control; parameters: scale not given: the % may be the effect or the level left
[4] = target: T1, HTH-type quorum-sensing regulator RhlR (Pseudomonas aeruginosa (strain ATCC 15692 / PAO1 / 1C / PRS 101 / LMG12228)); assay: Modulation of RhlR in Pseudomonas aeruginosa assessed as biofilm formation at 10 uM incubated for 24 hrs under static condition by crystal violet staining based assay relative to control
[5] = target: T1, HTH-type quorum-sensing regulator RhlR (Pseudomonas aeruginosa (strain ATCC 15692 / PAO1 / 1C / PRS 101 / LMG12228)); assay: Agonist activity at Pseudomonas aeruginosa RhlR expressed in Escherichia coli DH5alpha assessed as relative protein activity at 100 uM incubated for 1.5 hrs by luminescence reporter gene assay relative to control
[6] = target: T1, HTH-type quorum-sensing regulator RhlR (Pseudomonas aeruginosa (strain ATCC 15692 / PAO1 / 1C / PRS 101 / LMG12228)); assay: Antagonist activity at Pseudomonas aeruginosa RhlR expressed in Escherichia coli DH5alpha assessed as relative protein activity at 100 uM incubated for 1.5 hrs in presence of N-butyryl-L-homoserine lactone by luminescence reporter gene assay relative to control; parameters: scale not given: the % may be the effect or the level left
In short: (§1)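 E. coli DH5α sdiA mutant carrying RhlR and rhlA::lacZ plasmids, at OD595 0.3 in LB. Compound given with BHL (10 µM per footnote) and 0.4% arabinose, 37 °C for 1.5 h.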

Pseudomonas aeruginosa [7] = assay: Antibacterial activity against Pseudomonas aeruginosa assessed as bacterial growth at 10 uM incubated for 24 hrs relative to control; type: functional
In short: (§2)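 P. aeruginosa overnight culture (OD595 1.0) diluted 1:20 in AB medium (pH 7.5, 1% glucose, casamino acids, arginine) with compound, in borosilicate bottles, 37 °C for 24 h without shaking. Growth taken as OD595 of the suspended culture. Attached cells washed twice with PBS, stained with 0.1% crystal violet for 10 min, dye eluted in ethanol and read at 545 nm.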

[8] = target: T1, HTH-type quorum-sensing regulator RhlR (Pseudomonas aeruginosa (strain ATCC 15692 / PAO1 / 1C / PRS 101 / LMG12228)); assay: Agonist activity at Pseudomonas aeruginosa RhlR expressed in Escherichia coli DH5alpha assessed as relative protein activity at 1000 uM incubated for 1.5 hrs by luminescence reporter gene assay relative to control
[9] = target: T1, HTH-type quorum-sensing regulator RhlR (Pseudomonas aeruginosa (strain ATCC 15692 / PAO1 / 1C / PRS 101 / LMG12228)); assay: Antagonist activity at Pseudomonas aeruginosa RhlR expressed in Escherichia coli DH5alpha assessed as relative protein activity at 10 uM incubated for 1.5 hrs in presence of N-butyryl-L-homoserine lactone by luminescence reporter gene assay relative to control; parameters: scale not given: the % may be the effect or the level left; in short: as §1
Pseudomonas aeruginosa [10] = assay: Antibacterial activity against Pseudomonas aeruginosa assessed as bacterial growth at 100 uM incubated for 24 hrs relative to control; type: functional; in short: as §2
[11] = target: T2, Transcriptional activator protein LasR (Pseudomonas aeruginosa (strain ATCC 15692 / PAO1 / 1C / PRS 101 / LMG12228)) (UniProt P25084); assay: Agonist activity at Pseudomonas aeruginosa LasR expressed in Escherichia coli DH5alpha at 0.1 to 10 uM incubated for 1.5 hrs by luminescence reporter gene assay
T2 sequence (whole entry): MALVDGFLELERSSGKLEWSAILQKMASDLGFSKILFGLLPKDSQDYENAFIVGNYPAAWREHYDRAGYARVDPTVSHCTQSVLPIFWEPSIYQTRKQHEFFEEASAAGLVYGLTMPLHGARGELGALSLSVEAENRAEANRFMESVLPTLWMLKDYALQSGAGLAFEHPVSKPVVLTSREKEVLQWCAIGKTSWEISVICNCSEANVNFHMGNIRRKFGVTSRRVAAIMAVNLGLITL

[12] = target: T2, Transcriptional activator protein LasR (Pseudomonas aeruginosa (strain ATCC 15692 / PAO1 / 1C / PRS 101 / LMG12228)); assay: Antagonist activity at Pseudomonas aeruginosa LasR expressed in Escherichia coli DH5alpha at 0.1 to 10 uM incubated for 1.5 hrs by luminescence reporter gene assay
[13] = target: T3, Transcriptional regulator MvfR (Pseudomonas aeruginosa PA14) (UniProt A0A072ZLE6); assay: Agonist activity at Pseudomonas aeruginosa PqsR expressed in Escherichia coli DH5alpha at 0.1 to 10 uM incubated for 1.5 hrs by luminescence reporter gene assay
T3 sequence (whole entry): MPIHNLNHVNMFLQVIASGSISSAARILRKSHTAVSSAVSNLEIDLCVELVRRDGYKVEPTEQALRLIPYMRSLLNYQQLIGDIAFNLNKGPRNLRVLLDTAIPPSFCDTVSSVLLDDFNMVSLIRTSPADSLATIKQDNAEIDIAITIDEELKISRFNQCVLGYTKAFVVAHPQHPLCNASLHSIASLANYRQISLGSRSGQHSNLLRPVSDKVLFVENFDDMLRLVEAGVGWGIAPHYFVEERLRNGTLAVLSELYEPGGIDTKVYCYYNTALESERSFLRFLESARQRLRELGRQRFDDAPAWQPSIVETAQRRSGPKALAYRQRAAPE

Pseudomonas aeruginosa [14] = assay: Downregulation of rhlA expression in biofilm of Pseudomonas aeruginosa at 10 uM after 24 hrs by RT-qPCR analysis relative to control; type: functional
In short: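 P. aeruginosa (OD595 1.0) diluted 1:20 in AB medium with compound in borosilicate bottles, 37 °C for 24 h. Total RNA extracted from biofilm cells and run by SYBR RT-qPCR with QS-gene primers. Cycling: 95 °C 10 s, then 40 cycles of 95 °C 10 s and 60 °C 10 s.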

[15] = target: T3, Transcriptional regulator MvfR (Pseudomonas aeruginosa PA14); assay: Antagonist activity at Pseudomonas aeruginosa PqsR expressed in Escherichia coli DH5alpha at 0.1 to 10 uM incubated for 1.5 hrs by luminescence reporter gene assay
[16] = target: T1, HTH-type quorum-sensing regulator RhlR (Pseudomonas aeruginosa (strain ATCC 15692 / PAO1 / 1C / PRS 101 / LMG12228)); assay: Modulation of RhlR in Pseudomonas aeruginosa assessed as reduction in biofilm formation at 10 uM incubated for 48 hrs under dynamic condition by measuring biofilm volume by 4',6-diamidino-2-phenylindole staining based confocal laser scanning microscopy
In short: (§3)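 Drip-flow reactor with glass slides, fed continuously at 0.3 mL/min with AB medium containing 5% P. aeruginosa (OD595 1.0) plus compound, 37 °C for 48 h. Unattached cells removed with PBS. Volume and thickness obtained with Comstat2.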

[17] = target: T1, HTH-type quorum-sensing regulator RhlR (Pseudomonas aeruginosa (strain ATCC 15692 / PAO1 / 1C / PRS 101 / LMG12228)); assay: Modulation of RhlR in Pseudomonas aeruginosa assessed as reduction in biofilm formation at 10 uM incubated for 48 hrs under dynamic condition by measuring biofilm thickness by 4',6-diamidino-2-phenylindole staining based confocal laser scanning microscopy; in short: as §3
[18] = target: T1, HTH-type quorum-sensing regulator RhlR (Pseudomonas aeruginosa (strain ATCC 15692 / PAO1 / 1C / PRS 101 / LMG12228)); assay: Modulation of RhlR in Pseudomonas aeruginosa assessed as inhibition of biofilm formation at 100 uM incubated for 24 hrs under static condition by crystal violet staining based assay relative to control; parameters: scale not given: the % may be the effect or the level left; in short: as §2
[19] = target: T1, HTH-type quorum-sensing regulator RhlR (Pseudomonas aeruginosa (strain ATCC 15692 / PAO1 / 1C / PRS 101 / LMG12228)); assay: Modulation of RhlR in Pseudomonas aeruginosa assessed as inhibition of biofilm formation at 10 uM incubated for 24 hrs under static condition by crystal violet staining based assay relative to control; parameters: scale not given: the % may be the effect or the level left; in short: as §2

SMILES | Activity [1] | Activity [2] | Activity [3] | Activity [4] | Activity [5] | Activity [6] | Activity (Pseudomonas aeruginosa [7]) | Activity [8] | Activity [9] | Activity (Pseudomonas aeruginosa [10]) | Activity [11] | Activity [12] | Activity [13] | Activity (Pseudomonas aeruginosa [14]) | Activity [15] | Activity [16] | Activity [17] | Activity [18] | Activity [19]
CCCCCC(=O)/C=C/c1ccc(F)c(F)c1 | 61% | 62% | 64% | 80% | 4% | 51% | 103% | 3% | 53% | 103% |  |  |  |  |  |  |  |  | 
CCCCC[C@H](O)C#Cc1ccc(O)c(OC)c1 |  |  |  | Active | 3% | 34% |  |  |  | inactive |  |  |  |  |  |  |  |  | 
CCCC(O)CC(=O)/C=C/c1ccc(F)c(F)c1 (stereo not drawn) | 53% | 50% | 63% | 72% | 2% | 20% | 101% | 5% | 60% | 105% |  |  |  |  |  |  |  |  | 
CCCCC[C@@H](O)C#Cc1ccc(O)c(OC)c1 |  |  |  | Active | 3% | 27% |  |  |  | inactive |  |  |  |  |  |  |  |  | 
CCC[C@H](O)C#Cc1ccc(F)c(F)c1 | 64% | 52% | 59% | 79% | 3% | 38% | 98% | 5% | 59% | 99% |  |  |  |  |  |  |  |  | 
CCCCC[C@H](O)CC(=O)CCc1ccc(O)c(OC)c1 [GINGEROL] |  |  |  |  |  |  | 96% |  |  | 101% | inactive | Active | inactive | 38% | inactive |  |  |  | 
CCCC(=O)NC1CCCC1 | 69% | 45% | 58% | 84% | 4% | 54% | 95% | 37% | 74% | 98% | inactive |  | inactive | 65 - 79% | inactive | 14.4 um3/um2 | 20.2 µm |  | 
CCCCCCCCC(O)CC(=O)CCc1ccc(O)c(OC)c1 (stereo not drawn) |  |  |  | Active | 2% | 41% |  |  |  | inactive |  |  |  |  |  |  |  |  | 
CCCCC(=O)C#Cc1ccc(F)c(F)c1 | 55% | 49% | 59% | 75% | 4% | 16% | 100% | 6% | 29% | 89% |  |  |  |  |  |  |  |  | 
CCCC(O)CC(=O)/C=C/c1cccc(OC)c1 (stereo not drawn) | 73% | 83% | 91% | 88% | 2% | 94% | 96% | 4% | 89% | 95% |  |  |  |  |  |  |  |  | 
CCCCCC(O)C#Cc1ccc(O)c(OC)c1 (racemic) |  |  |  | Active | 3% | 32% |  |  |  | inactive |  |  |  |  |  |  |  |  | 
CCCC(O)CC(=O)CCc1ccc(O)c(OC)c1 (stereo not drawn) |  |  |  |  | 3 to 4% | 54 to 69% |  |  |  |  | inactive | inactive | inactive | 65 - 79% | inactive |  |  | 29 to 53% | 14 to 32%
